# Bioassay records as filed in PubChem BioAssay.
# ZTA counter = ZTA (EBV) inhibition in EBNA-1 counter-screen | P03206 | ZTA-DNA binding, fluorescence polarization | inhibition, % at 11 µM | actives 0.15% (n = 320,000) | AID 2234; in the data active = inhibition above about 33%
# Target sequence (P03206 whole entry, looked up): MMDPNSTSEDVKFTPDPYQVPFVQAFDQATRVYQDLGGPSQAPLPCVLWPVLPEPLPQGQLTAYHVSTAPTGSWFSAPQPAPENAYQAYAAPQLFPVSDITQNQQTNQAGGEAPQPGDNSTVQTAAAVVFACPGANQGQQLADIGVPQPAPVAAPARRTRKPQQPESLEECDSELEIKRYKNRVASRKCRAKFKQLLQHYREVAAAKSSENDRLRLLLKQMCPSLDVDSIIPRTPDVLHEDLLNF
# eIF4H inh = inhibitors of RNA binding by human eIF4H; Q15056; eIF4H fluorescence polarization binding assay; inhibition, % at 35 µM; actives 0.94% (n = 290,000); AID 2012;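 also: calls also rest on retests at 20 µM and on dose response follow-up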
# PABP1 MLLE inh = blocks PAM2 peptide binding to the PABP1 MLLE domain. actives 0.36% (n = 360,000). inhibition, % at 20 µM. P11940. GST-MLLE / FITC-PAM2 fluorescence polarization; in the data active = inhibition above about 35%, passing the limit was not always enough;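 also: plate controls were DMSO wells with GST-MLLE for no effect and wells lacking GST-MLLE protein for full effect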
# EBNA-1 inhibitor = blocks EBNA-1 binding to DNA; EBNA-1 DNA binding, fluorescence polarization; inhibition, % at 14.8 µM; actives 0.34% (n = 300,000); in the data active = inhibition above about 28%
# PABP polyA inh = blocks human PABP binding to poly(A) RNA; P11940; fluorescence polarization; inhibition, % at 35 µM; actives 1% (n = 290,000); AID 2014;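 also: calls also rest on retests at 20 µM and on dose response follow-up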
# NS3 helicase inh = HCV NS3 helicase inhibition | NS3 helicase DNA unwinding, Cy5 molecular beacon fluorescence | inhibition, % at 10.9 µM | actives 0.56% (n = 290,000) | AID 1800;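 active = inhibition above the mean of all tested compounds plus 3 SD, set per campaign, cut at about 35% in these data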;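 also: 0% = DMSO wells and 100% = thioflavine S control wells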
#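 Assay system – hepatitis C virus NS3 helicase domain fragment enzyme · Buffer or medium – MOPS pH 6.5, MgCl2, DTT, Tween20, BSA · Reagent – Cy5/quencher beacon DNA duplex and ATP to start · Compound – single 10.9 µM dose · Timing – 1 h at 25 °C · Technique – Cy5 beacon fluorescence read at start and 1 h · Measure – % inhibition of unwinding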
# NS3 hel confirm = confirmation of Hepatitis C virus NS3 helicase inhibitors. shares compounds with NS3 helicase inh. NS3 helicase DNA unwinding, Cy5 molecular beacon fluorescence. inhibition, % at 10.9 µM. actives 31% (n = 1,600). AID 1943;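 active = inhibition above the mean of all tested compounds plus 3 SD, cutoff set per campaign, cut at about 36% in these data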
# FID counter trip = counter-screen for HCV NS3 helicase inhibitors: DNA intercalator displacement; actives 4% (n = 1,600); shares compounds with NS3 helicase inh; DNA fluorescent intercalator displacement, fluorescence; inhibition, % at 7.9 µM; in the data active = inhibition above about 37%;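 also: 0% = vehicle and 100% = reference compound; higher means more displacement of ethidium bromide from the DNA hairpin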
# An asterisk follows results filed as active; ? = inconclusive; · = no result shown; + = active, no number. Sampled rows, rich in hits. Any-hit rate of the full collection: about 2.1%. Unless noted, no rule for the calls is given here.
SMILES,ZTA counter,eIF4H inh,PABP1 MLLE inh,EBNA-1 inhibitor,PABP polyA inh,NS3 helicase inh,NS3 hel confirm,FID counter trip
COc1ccccc1/C=C1\SC(=S)N(CCC(=O)NNC(=O)c2ccccc2OC)C1=O,-5,-6,18,-22,10,-1,·,·
O=C1CC(c2ccc(F)cc2)Cc2nc(N3CCN(c4ccccc4)CC3)ncc21 (configuration not stated),0,-5,-5,10,4,-3,·,·
Cc1[nH]c2ccccc2c1N=Nc1ccccc1C(=O)O,-1,99,-16,-13,4.5*,44*,5,13
C=CCOc1ccc(Br)cc1/C=C1\NC(=S)N(C(C)=O)C1=O,4,-3,-8,-1,-4,40*,3,3
CCCCC[n+]1cccc2c3ccccc3ccc21,11,-4,-140,7,-10,-18,·,·
CC(C)CN=Cc1c(O)c([N+](=O)[O-])cc2oc3c(c12)CCCC3,-1,?,-42,4,1,46*,12,63*
Cc1ccc(CNC(=O)C2CCN(S(=O)(=O)c3c(C)noc3/C=C/c3ccco3)CC2)cc1,-22,15,-27,-17,-8,63*,-13,-3
O=C(O)CN1C(=O)/C(=C\c2cc(Br)ccc2OCc2ccc(Cl)cc2)SC1=S,·,32,15,·,23,39*,67*,59*
CSc1sc(-c2ccnc(SCC(=O)C(C)(C)C)n2)c2c1C(=O)CC(C)(C)C2,12,-9,-20,1,-4,56*,-9,-21
O=C(COC(=O)c1cncc(Br)c1)NCc1ccc(Cl)cc1,-11,0,-12,-10,-2,-5,·,·
CN(C)c1ccc(N/C=C/C(=O)C(C)(C)C)cc1,+,9,2,+,-9,48*,19,26
Cc1nc(NC(=O)C2CC2)sc1C(=O)Nc1ccccc1,-1,-14,-6,0,8,3,·,·
CCCCNC(=O)[C@H]1C[C@H]1[C@@H](O)[C@H](CO)NC(=O)[C@H](CC(C)C)NC(=O)OC(C)(C)C,-18,0,-2,16,0,36*,5,-36
CC(=O)c1ccc(OC(=O)/C=C/c2ccccc2)cc1,9,-6,-9,-4,6,39*,2,-2
COC(=O)c1c(-c2ccco2)csc1NC(=O)C1CC=CCC1C(=O)O (configuration not stated),15,85*,-9,5,68*,36*,-10,-32
Cc1ccc(COc2ccc(C)nc2[N+](=O)[O-])cc1,1,-1,16,-10,-8,1,·,·
COc1cccc(-n2c(N)c(C(=O)Nc3c(C)n(C)n(-c4ccccc4)c3=O)c3nc4ccccc4nc32)c1,-1,17,21,-1,16,38*,7,-55
C=CCNc1nc(NCc2ccccc2)c(C#N)c2c1CN(C)CC2,-2,?,22,3,?,-9,·,·
O=C(CC1SC(=O)N(c2ccccc2)C1=O)Nc1ccc(Br)cc1 (configuration not stated),-4,0,27,-8,-6,37*,-9,11
COc1ccc(OCc2cc(C(=O)NC3CCOC(C)(C)C3)no2)c2ccccc12 (configuration not stated),-18,2,-7,3,14,47*,-19,-35
CN1C(=O)C(CC(=O)NCC2CCCCC2)SC1=Nc1ccccc1 (configuration not stated),-1,-4,9,-15,12,2,·,·
O=C(CC(C(=O)O)c1ccc(Cl)cc1)c1ccc(Cl)c(Cl)c1 (configuration not stated),-8,-4,5,1,-4,2,·,·
CCCS(=O)(=O)NC(=O)C1(C)CCCN(C(=O)COc2ccccc2)C1 (configuration not stated),·,·,4,·,·,·,·,·
CC(=O)N1CC=CC1(CC(C)C)C(=O)NCCN1CCOCC1 (configuration not stated),1,5,-7,9,1,5,·,·
COc1ccc(C(=O)Nc2ccc(NC(=O)CSc3nnc(-c4ccncc4)n3C)cc2)cc1,-17,25,2,-6,2,36*,-3,-7
SMILES,ZTA counter,eIF4H inh,PABP1 MLLE inh,EBNA-1 inhibitor,PABP polyA inh,NS3 helicase inh,NS3 hel confirm,FID counter trip
O=C(CSc1nnc(NC(=O)c2cccc(Cl)c2)s1)NCC1CCCO1 (configuration not stated),10,-13,-7,13,-13,-1,·,·
O=C1S/C(=C\C=C\c2ccco2)C(=O)N1c1ccccc1,15,92,1,8,-14,49*,45*,34
Cc1cc(=O)oc2cc(OCC(=O)NC(Cc3c[nH]c4ccc(O)cc34)C(=O)O)c(Cl)cc12 (configuration not stated),0,34,14,7,37,40*,0,-24
Cn1c(N2CCCC2)nc2c1c(=O)n(Cc1ccc(Cl)cc1)c(=O)n2C,2,4,4,3,20,-8,·,·
CCN1C(=O)[C@H]2[C@H]3CN=C(SC)N3[C@@](Cc3ccccc3)(C(=O)OC)[C@H]2C1=O,·,·,6,·,·,·,·,·
CCOC(=O)c1cnc2c(C)cc(C)cc2c1NCCCN1CCOCC1,·,3,-2,·,13,41*,0,77*
CCCCCCCC(=O)N/N=C/c1ccc([N+](=O)[O-])o1,0,12,-20,5,2,39*,-21,4
Cc1cc(/C=c2/sc3nc4ccccc4n3c2=O)c(C)n1-c1ccccn1,7,22,-39,7,21,3,·,·
C=CCOC(=O)c1[nH]c2c(c1C)C(=O)CC(c1ccco1)C2 (configuration not stated),19,?,·,-12,1,39*,-4,6
O=C(/C=C/c1ccco1)NC(=S)Nc1ccccc1,-2,27,10,-9,8,24,·,·
Cc1cc(=O)oc2c(C)c(OC(C)C(=O)NC(Cc3c[nH]c4ccc(O)cc34)C(=O)O)ccc12 (configuration not stated),5,28,4,0,30,16,·,·
O=S(=O)(c1ccccc1)c1nc(NCc2ccccc2)sc1Cl,0,-6,-8,3,6,-4,·,·
CCOc1ccc(N2C(=O)CC(Sc3nc(CC(C)C)ccc3C#N)C2=O)cc1 (configuration not stated),1,-2,16,-10,-10,39*,65*,-12
CC(C)CC(=O)Nc1nnc(S(=O)(=O)N(C)Cc2ccco2)s1,-22,·,8,-5,·,55*,-3,10
CSc1ccc(CN2CCC(C)(Oc3ccccc3C)C2)cc1 (configuration not stated),·,·,9,·,·,·,·,·
